In ChEMBL document CHEMBL3797045, “Routes of Synthesis of Carbapenems for Optimizing Both the Inactivation of L,D-Transpeptidase LdtMt1 of Mycobacterium tuberculosis and the Stability toward Hydrolysis by β-Lactamase BlaC” (J Med Chem, 2016):

What was measured:
[1] = test system: Mycobacterium tuberculosis; test: Activity at Mycobacterium tuberculosis beta lactamase BlaC expressed in Escherichia coli assessed as ratio of Kcat to Km by spectrophotometric method
Procedure, shortened: (§1)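 BlaC produced in E. coli, purified by Ni-NTA affinity and size-exclusion chromatography. Carbapenem hydrolysis followed spectrophotometrically in 100 mM MES buffer, pH 6.4, at 20 °C. Direct determination of kcat and Km for substrates with Km above 10 μM. For the other compounds, kcat and Km were obtained by competition against the reporter substrate nitrocefin.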

[2] = test system: Mycobacterium tuberculosis; test: Inhibition of Mycobacterium tuberculosis LdtMt1 expressed in Escherichia coli assessed as efficiency of acylation reaction by measuring ratio of K2 to Kapp by stopped-flow spectrofluorimetric method
Procedure, shortened: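 His-tagged LdtMt1 expressed in E. coli and purified by Ni2+-NTA affinity, then by size-exclusion chromatography in 100 mM sodium phosphate pH 6.4 with 300 mM NaCl. Inactivation kinetics measured by stopped-flow spectrofluorimetry in 100 mM sodium phosphate, pH 6.0, at 10 °C. k1, k2 and k2/Kapp were calculated from the fluorescence kinetics.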

[3] = test system: Mycobacterium tuberculosis; test: Activity at Mycobacterium tuberculosis beta lactamase BlaC expressed in Escherichia coli by spectrophotometric method; procedure, shortened: as §1

With `CC(c1ccc(C(=O)O)cc1)n1cc(CCSC2=C(C(=O)O)N3C(=O)[C@H]([C@@H](C)O)[C@H]3[C@H]2C)nn1` (some centres not stated) the kcat/Km [1] was 3200 M⁻¹ s⁻¹, the Ratio [2] was 29000 M⁻¹ s⁻¹ and the Km [3] was 47 µM.

`C[C@@H](O)[C@H]1C(=O)N2C(C(=O)O)=C(SCCc3cn(-c4ccccc4C(=O)O)nn3)[C@H](C)[C@H]12` gave a kcat/Km [1] of 300 M⁻¹ s⁻¹, a Ratio [2] of 26000 M⁻¹ s⁻¹ and a Km [3] of 3.3 µM.

`C[C@@H](O)[C@H]1C(=O)N2C(C(=O)O)=C(S[C@@H]3CN[C@H](C(=O)Nc4cccc(C(=O)O)c4)C3)[C@H](C)[C@H]12` showed a kcat/Km [1] of 330 M⁻¹ s⁻¹, a Ratio [2] of 23000 M⁻¹ s⁻¹ and a Km [3] of 4.8 µM.

`C[C@@H](O)[C@H]1C(=O)N2C(C(=O)O)=C(SCCc3cn(CCCCC(=O)O)nn3)[C@H](C)[C@H]12` showed a kcat/Km [1] of 5700 M⁻¹ s⁻¹, a Ratio [2] of 9600 M⁻¹ s⁻¹ and a Km [3] of 56 µM.

In the case of `C[C@@H](O)[C@H]1C(=O)N2C(C(=O)O)=C(S[C@@H]3CN[C@H](C(=O)N(C)C)C3)[C@H](C)[C@H]12`, the kcat/Km [1] is reported as 1000 M⁻¹ s⁻¹, the Ratio [2] is reported as 1300 M⁻¹ s⁻¹ and the Km [3] is reported as 0.92 µM.

Compound `CCSC1=C(C(=O)O)N2C(=O)[C@H]([C@@H](C)OC(=O)c3c(F)c(F)c(F)c(F)c3F)[C@H]2[C@H]1C` has a kcat/Km [1] of 840 M⁻¹ s⁻¹, a Ratio [2] of 25000 M⁻¹ s⁻¹ and a Km [3] of 1.4 µM.

Compound `C[C@@H](O)[C@H]1C(=O)N2C(C(=O)O)=C(SCCc3cn(-c4ccccc4)nn3)[C@H](C)[C@H]12` has a kcat/Km [1] of 2100 M⁻¹ s⁻¹, a Ratio [2] of 26000 M⁻¹ s⁻¹ and a Km [3] of 0.31 µM.

In the case of `CCSC1=C(C(=O)O)N2C(=O)[C@H]([C@@H](C)OC(=O)c3ccccc3)[C@H]2[C@H]1C`, the kcat/Km [1] is reported as 1500 M⁻¹ s⁻¹, the Ratio [2] is reported as 3800 M⁻¹ s⁻¹ and the Km [3] is reported as 1.2 µM.

With `CCSC1=C(C(=O)O)N2C(=O)[C@H]([C@@H](C)O)[C@H]2[C@H]1C` the kcat/Km [1] was 3700 M⁻¹ s⁻¹, the Ratio [2] was 10800 M⁻¹ s⁻¹ and the Km [3] was 11 µM.

`C[C@@H](O)[C@H]1C(=O)N2C(C(=O)O)=C(SCCc3ccccc3)[C@H](C)[C@H]12` was tested, and the kcat/Km [1] was 360 M⁻¹ s⁻¹, the Ratio [2] was 39000 M⁻¹ s⁻¹ and the Km [3] was 1.5 µM.

With `C[C@@H](O)[C@H]1C(=O)N2C(C(=O)O)=C(SCCc3cn(CCc4c[nH]c5ccccc45)nn3)[C@H](C)[C@H]12` the kcat/Km [1] was 2000 M⁻¹ s⁻¹, the Ratio [2] was 28000 M⁻¹ s⁻¹ and the Km [3] was 0.17 µM.

`C[C@@H](O)[C@H]1C(=O)N2C(C(=O)O)=C(S[C@@H]3CN[C@H](CNS(N)(=O)=O)C3)[C@H](C)[C@H]12` gave a kcat/Km [1] of 1500 M⁻¹ s⁻¹, a Ratio [2] of 1500 M⁻¹ s⁻¹ and a Km [3] of 0.46 µM.

`C[C@@H](O)[C@H]1C(=O)N2C(C(=O)O)=C(SCCN)[C@H](C)[C@H]12` showed a kcat/Km [1] of 320 M⁻¹ s⁻¹, a Ratio [2] of 3600 M⁻¹ s⁻¹ and a Km [3] of 3.5 µM.

For `C[C@@H](O)[C@H]1C(=O)N2C(C(=O)O)=C(SCCc3cn(-c4cccc(C(=O)O)c4)nn3)[C@H](C)[C@H]12`, the kcat/Km [1] was 13000 M⁻¹ s⁻¹, the Ratio [2] was 36000 M⁻¹ s⁻¹ and the Km [3] was 19 µM.
